Experimental findings from PMC2818804 (Journal of medicinal chemistry, 2010) are described below.

Values after ≈ are worked out from the molar mass of the structure shown.

The nature of data set [1]: kinetic solubility analysis. It counts as physicochemical. The following applies: aqueous medium (not further specified). The gist of the method:
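Solubility determined by quantitative nitrogen detection. Three separate experiments; average intra-assay %CV 4.5%.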

In data set [2] the target is hPK, M2 (pyruvate kinase, human M2 isoform, PKM2) (Homo sapiens, UniProt P14618). The data set can be described thus: luminescent pyruvate kinase-luciferase coupled assay. In kind it is biochemical. As to conditions: read-out: hPK, M2 AC50, three separate experiments.
The target of the next data set is PKM2 (Homo sapiens, UniProt P14618). The data set can be described thus: steady-state kinetics of PEP and ADP in the PK-LDH coupled assay. It counts as biochemical. The following applies: in the presence of activator (10 μM); PEP varied.
Another data set relates to firefly luciferase. The data set can be described thus: firefly luciferase counter-assay. It counts as biochemical.

Chain of hPK, M2 (pyruvate kinase, human M2 isoform, PKM2) (P14618 whole entry, canonical isoform): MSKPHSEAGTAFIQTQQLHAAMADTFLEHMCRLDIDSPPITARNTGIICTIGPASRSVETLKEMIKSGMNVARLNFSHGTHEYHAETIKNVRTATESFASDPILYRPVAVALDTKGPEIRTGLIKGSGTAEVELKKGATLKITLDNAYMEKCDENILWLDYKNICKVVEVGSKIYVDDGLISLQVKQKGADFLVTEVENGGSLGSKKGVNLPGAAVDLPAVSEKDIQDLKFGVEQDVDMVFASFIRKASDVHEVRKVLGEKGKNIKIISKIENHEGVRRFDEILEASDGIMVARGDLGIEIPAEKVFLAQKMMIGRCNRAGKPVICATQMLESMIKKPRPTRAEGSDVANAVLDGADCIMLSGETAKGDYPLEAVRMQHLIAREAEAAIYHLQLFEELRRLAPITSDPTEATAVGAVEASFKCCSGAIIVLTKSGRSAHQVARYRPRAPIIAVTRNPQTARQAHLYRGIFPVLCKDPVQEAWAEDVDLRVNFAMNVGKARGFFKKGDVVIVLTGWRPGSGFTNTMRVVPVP
Chain of PKM2 (P14618 whole entry): as the sequence (P14618 whole entry, canonical isoform) above

By solubility is commonly meant the dissolved amount per volume that the medium holds. High values mean much dissolved substance, low ones little dissolved substance. Consider `O=S(=O)(c1ccc2c(c1)OCCO2)N1CCCN(S(=O)(=O)c2c(F)cccc2F)CC1` [compound 34], for which the solubility in data set [1] was 2.7 µg/mL (≈ 5.69 µM). On the same count and under the same terms, the result for `COc1cc(F)c(S(=O)(=O)N2CCCN(S(=O)(=O)c3cccc(N)c3)CC2)c(F)c1` [compound 57] reads 15.1 µg/mL (≈ 32.7 µM). Usually AC50 stands for the concentration at which the activity in the assay is half-maximal. For the compound `O=S(=O)(N[C@H]1CC[C@H](NS(=O)(=O)c2c(F)cccc2F)CC1)c1ccc2c(c1)OCCO2` [compound 40], in data set [2], the AC50 is 2110 nM.

As for `O=S(=O)(c1ccc2c(c1)OCCO2)N1CCN(S(=O)(=O)c2c(F)cccc2F)CC1` [compound 10], the solubility in data set [1] was less than 0.5 µg/mL. Regarding `COc1ccc(S(=O)(=O)N2CCN(S(=O)(=O)c3ccc4c(c3)OCCO4)CC2)cc1` [compound 2], the Vmax at PKM2 came out at 265 pmols/min. For the same compound, the “activation of firefly luciferase” value with firefly luciferase is reported as “did not activate”.

As for `Nc1cccc(S(=O)(=O)N2CCN(S(=O)(=O)c3c(F)cccc3F)CC2)c1` [compound 56], the solubility in data set [1] came out at 3 µg/mL (≈ 7.19 µM).
